Source: ChEMBL document CHEMBL1143614, “Structure-activity relationships of the unique and potent agouti-related protein (AGRP)-melanocortin chimeric Tyr-c[beta-Asp-His-DPhe-Arg-Trp-Asn-Ala-Phe-Dpr]-Tyr-NH2 peptide template” (J Med Chem, 2005)
Where a SMILES comes first, the peptide text is derived from it. Bridges are numbered along the chain shown (N, C = ends).

Tests used:
[1] = molecular target: Melanocortin receptor 3 (Mus musculus, UniProt P33033); assay: Effective concentration for mouse Melanocortin-3 receptor
Outline: (§1)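 HEK-293 cells stably expressing the mouse receptor (G418 selection), transiently transfected with a CRE/β-galactosidase reporter. Forskolin (10^-4 M) served as the control. After lysis, ONPG was added at 37° and OD405 was read. Signals were normalized to protein content and forskolin; EC50 came from a nonlinear least-squares fit, duplicate or more independent experiments in quadruplicate.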

[2] = species: Mus musculus; assay: Relative effective concentration for Melanocortin-3 and Melanocortin-4 receptors
[3] = molecular target: Melanocortin receptor 3 (Mus musculus) (UniProt P33033); assay: Partial agonist activity towards mouse Melanocortin-3 receptor; assay type: functional
Outline: (§2)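 HEK-293 cells stably expressing mouse melanocortin receptors (G418-selected) were transiently transfected with a CRE/β-galactosidase reporter. 48 h after transfection, cells were stimulated for 6 h with peptide (10^-4 to 10^-12 M) or forskolin (10^-4 M) in DMEM with 0.1 mg/mL BSA and 0.1 mM IBMX. Lysates were incubated with ONPG at 37° and read at OD405. Signals were normalized to relative protein (OD595) and to forskolin response. EC50 came from nonlinear least-squares fits of duplicate experiments in quadruplet or more.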

[4] = molecular target: Melanocyte-stimulating hormone receptor (Mus musculus, UniProt Q01727); assay: Effective concentration for mouse Melanocortin-1 receptor
[5] = molecular target: Melanocortin receptor 5 (Mus musculus, UniProt P41149); assay: Effective concentration for mouse Melanocortin-5 receptor
[6] = molecular target: Melanocortin receptor 4 (Mus musculus, UniProt P56450); assay: Effective concentration for mouse Melanocortin-4 receptor; outline: as §1
[7] = molecular target: Melanocortin receptor 3 (Mus musculus) (UniProt P33033); assay: Relative percent of stimulatory activity for mouse Melanocortin-3 receptor at 100 uM; outline: as §2

Sequence of Melanocyte-stimulating hormone receptor (Q01727 whole entry): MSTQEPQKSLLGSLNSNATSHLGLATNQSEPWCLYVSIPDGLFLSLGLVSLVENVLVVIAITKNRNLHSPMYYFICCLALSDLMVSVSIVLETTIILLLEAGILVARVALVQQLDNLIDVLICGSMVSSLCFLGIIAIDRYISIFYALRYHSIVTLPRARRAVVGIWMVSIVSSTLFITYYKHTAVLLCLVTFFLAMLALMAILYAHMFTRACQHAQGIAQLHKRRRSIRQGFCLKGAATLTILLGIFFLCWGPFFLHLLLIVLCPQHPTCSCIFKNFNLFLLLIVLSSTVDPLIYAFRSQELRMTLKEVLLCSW
Sequence of Melanocortin receptor 4 (P56450 whole entry): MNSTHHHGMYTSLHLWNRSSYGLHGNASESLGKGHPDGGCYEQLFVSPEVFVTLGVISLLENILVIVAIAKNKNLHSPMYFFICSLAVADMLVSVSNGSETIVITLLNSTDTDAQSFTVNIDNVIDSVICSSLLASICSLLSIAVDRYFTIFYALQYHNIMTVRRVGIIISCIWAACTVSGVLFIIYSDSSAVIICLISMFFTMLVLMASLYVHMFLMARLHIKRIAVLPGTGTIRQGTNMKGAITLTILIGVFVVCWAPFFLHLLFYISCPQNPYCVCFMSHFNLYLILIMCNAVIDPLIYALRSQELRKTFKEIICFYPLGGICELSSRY
Sequence of Melanocortin receptor 5 (P41149 whole entry): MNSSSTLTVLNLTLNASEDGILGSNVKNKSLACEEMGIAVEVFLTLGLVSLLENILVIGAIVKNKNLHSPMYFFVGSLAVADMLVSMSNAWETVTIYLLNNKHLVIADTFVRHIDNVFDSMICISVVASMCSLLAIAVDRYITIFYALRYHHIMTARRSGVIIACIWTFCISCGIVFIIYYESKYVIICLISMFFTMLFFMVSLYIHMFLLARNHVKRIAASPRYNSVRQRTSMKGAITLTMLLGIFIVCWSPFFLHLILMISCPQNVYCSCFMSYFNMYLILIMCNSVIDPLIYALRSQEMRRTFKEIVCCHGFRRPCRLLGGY
Sequence of Melanocortin receptor 3 (P33033 whole entry): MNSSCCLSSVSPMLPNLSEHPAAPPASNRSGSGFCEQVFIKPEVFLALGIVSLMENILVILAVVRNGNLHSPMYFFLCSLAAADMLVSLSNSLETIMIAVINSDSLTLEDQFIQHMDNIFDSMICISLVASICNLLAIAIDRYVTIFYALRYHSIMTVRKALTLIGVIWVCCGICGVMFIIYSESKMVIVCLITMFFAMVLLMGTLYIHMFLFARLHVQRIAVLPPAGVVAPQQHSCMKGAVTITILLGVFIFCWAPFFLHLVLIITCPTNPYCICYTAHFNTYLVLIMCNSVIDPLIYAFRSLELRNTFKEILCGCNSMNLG
Sequence of Melanocortin receptor 3 (Mus musculus) (P33033 whole entry): as above

SMILES | EC50 [1] [nM] | Selectivity ratio [2] | also measured
C[C@@H]1NC(=O)[C@H](CC(N)=O)NC(=O)[C@H](Cc2ccc3ccccc3c2)NC(=O)[C@H](CCCN=C(N)N)NC(=O)[C@@H](Cc2ccccc2)NC(=O)[C@H](Cc2c[nH]cn2)NC(=O)[C@@H](NC(=O)[C@@H](N)Cc2ccc(O)cc2)CC(=O)N([C@@H](Cc2ccc(O)cc2)C(N)=O)[C@@](C)(C(=O)O)NC(=O)[C@H](Cc2ccccc2)NC1=O | 5.56 | 21 | 
C[C@@H]1NC(=O)[C@H](CC(N)=O)NC(=O)[C@H](Cc2c[nH]c3ccccc23)NC(=O)[C@H](CCCN=C(N)N)NC(=O)[C@@H](Cc2cccc3ccccc23)NC(=O)[C@H](Cc2c[nH]cn2)NC(=O)[C@@H](NC(=O)[C@@H](N)Cc2ccc(O)cc2)CC(=O)N([C@@H](Cc2ccc(O)cc2)C(N)=O)[C@@](C)(C(=O)O)NC(=O)[C@H](Cc2ccccc2)NC1=O | 320 | 560 | 
C[C@@H]1NC(=O)[C@H](CC(N)=O)NC(=O)[C@H](Cc2c[nH]c3ccccc23)NC(=O)[C@H](CCCN=C(N)N)NC(=O)[C@@H](Cc2ccccc2)NC(=O)[C@H](Cc2ccccc2)NC(=O)[C@@H](NC(=O)[C@@H](N)Cc2ccc(O)cc2)CC(=O)N([C@@H](Cc2ccc(O)cc2)C(N)=O)[C@@](C)(C(=O)O)NC(=O)[C@H](Cc2ccccc2)NC1=O |  |  | pA2 [3]: 7.2
C[C@@H]1NC(=O)[C@H](CC(N)=O)NC(=O)[C@@H]2CCCN2C(=O)[C@H](CCCNC(=N)N)NC(=O)[C@@H](Cc2ccccc2)NC(=O)[C@H](Cc2c[nH]cn2)NC(=O)[C@@H](NC(=O)[C@@H](N)Cc2ccc(O)cc2)CC(=O)NC[C@@H](C(=O)N[C@@H](Cc2ccc(O)cc2)C(N)=O)NC(=O)[C@H](Cc2ccccc2)NC1=O |  |  | EC50 [4]: 1000 nM; EC50 [5]: 700 nM; EC50 [6]: 7200 nM
C[C@@H]1NC(=O)[C@H](CC(N)=O)NC(=O)[C@@H](Cc2ccc3ccccc3c2)NC(=O)[C@H](CCCN=C(N)N)NC(=O)[C@@H](Cc2ccccc2)NC(=O)[C@H](Cc2c[nH]cn2)NC(=O)[C@@H](NC(=O)[C@@H](N)Cc2ccc(O)cc2)CC(=O)N([C@@H](Cc2ccc(O)cc2)C(N)=O)[C@@](C)(C(=O)O)NC(=O)[C@H](Cc2ccccc2)NC1=O | 6.5 | 10 | 
C[C@@H]1NC(=O)[C@H](CC(N)=O)NC(=O)[C@H](Cc2c[nH]c3ccccc23)NC(=O)[C@H](CCCCN)NC(=O)[C@@H](Cc2ccccc2)NC(=O)[C@H](Cc2c[nH]cn2)NC(=O)[C@@H](NC(=O)[C@@H](N)Cc2ccc(O)cc2)CC(=O)N([C@@H](Cc2ccc(O)cc2)C(N)=O)[C@@](C)(C(=O)O)NC(=O)[C@H](Cc2ccccc2)NC1=O | 30800 |  | 
C[C@@H]1NC(=O)[C@H](CC(N)=O)NC(=O)[C@H](C)NC(=O)[C@H](CCCNC(=N)N)NC(=O)[C@@H](Cc2ccccc2)NC(=O)[C@H](Cc2c[nH]cn2)NC(=O)[C@@H](NC(=O)[C@@H](N)Cc2ccc(O)cc2)CC(=O)NC[C@@H](C(=O)N[C@@H](Cc2ccc(O)cc2)C(N)=O)NC(=O)[C@H](Cc2ccccc2)NC1=O |  |  | EC50 [4]: 350 nM; EC50 [5]: 50.1 nM; EC50 [6]: 710 nM
C[C@@H]1NC(=O)[C@H](CC(N)=O)NC(=O)[C@@H]2CCCN2C(=O)[C@H](CCCN=C(N)N)NC(=O)[C@@H](Cc2ccccc2)NC(=O)[C@H](Cc2c[nH]cn2)NC(=O)[C@@H](NC(=O)[C@@H](N)Cc2ccc(O)cc2)CC(=O)N([C@@H](Cc2ccc(O)cc2)C(N)=O)[C@@](C)(C(=O)O)NC(=O)[C@H](Cc2ccccc2)NC1=O | 39200 |  | 
C[C@@H]1NC(=O)[C@H](CC(N)=O)NC(=O)[C@H](C)NC(=O)[C@H](CCCN=C(N)N)NC(=O)[C@@H](Cc2ccccc2)NC(=O)[C@H](Cc2c[nH]cn2)NC(=O)[C@@H](NC(=O)[C@@H](N)Cc2ccc(O)cc2)CC(=O)N([C@@H](Cc2ccc(O)cc2)C(N)=O)[C@@](C)(C(=O)O)NC(=O)[C@H](Cc2ccccc2)NC1=O | 13500 | 19 | 
C[C@@H]1NC(=O)[C@H](CC(N)=O)NC(=O)[C@H](Cc2c[nH]c3ccccc23)NC(=O)[C@H](CCCN=C(N)N)NC(=O)[C@@H](Cc2ccccc2)NC(=O)[C@H](Cc2c[nH]cn2)NC(=O)[C@@H](NC(=O)[C@@H](N)Cc2ccc(O)cc2)CC(=O)N([C@@H](Cc2ccc(O)cc2)C(N)=O)[C@@](C)(C(=O)O)NC(=O)[C@H](Cc2ccccc2)NC1=O | 0.97 |  | 
C[C@@H]1NC(=O)[C@H](CC(N)=O)NC(=O)[C@H](Cc2c[nH]c3ccccc23)NC(=O)[C@H](C)NC(=O)[C@@H](Cc2ccccc2)NC(=O)[C@H](Cc2c[nH]cn2)NC(=O)[C@@H](NC(=O)[C@@H](N)Cc2ccc(O)cc2)CC(=O)N([C@@H](Cc2ccc(O)cc2)C(N)=O)[C@@](C)(C(=O)O)NC(=O)[C@H](Cc2ccccc2)NC1=O | 23800 | 730 | 
C[C@@H]1NC(=O)[C@H](CC(N)=O)NC(=O)[C@H](Cc2c[nH]c3ccccc23)NC(=O)[C@H](CCCN=C(N)N)NC(=O)[C@@H](Cc2ccccc2)NC(=O)[C@H](Cc2c[nH]cn2)NC(=O)[C@@H](NC(=O)[C@@H](N)Cc2ccc(O)cc2)CC(=O)N([C@@H](Cc2ccc(O)cc2)C(N)=O)[C@@](C)(C(=O)O)NC(=O)[C@@H](Cc2ccccc2)NC1=O | 14 | 21 | 
C[C@@H]1NC(=O)[C@H](CC(N)=O)NC(=O)[C@@H]2Cc3ccccc3CN2C(=O)[C@H](CCCN=C(N)N)NC(=O)[C@@H](Cc2ccccc2)NC(=O)[C@H](Cc2c[nH]cn2)NC(=O)[C@@H](NC(=O)[C@@H](N)Cc2ccc(O)cc2)CC(=O)N([C@@H](Cc2ccc(O)cc2)C(N)=O)[C@@](C)(C(=O)O)NC(=O)[C@H](Cc2ccccc2)NC1=O | 3400 | 13 | 
C[C@@H]1NC(=O)[C@H](CC(N)=O)NC(=O)[C@H](Cc2ccccc2)NC(=O)[C@H](Cc2ccccc2)NC(=O)[C@H](CCCNC(=N)N)NC(=O)[C@@H](NC(=O)[C@@H](N)Cc2ccc(O)cc2)CSSC[C@@H](C(=O)N[C@@H](Cc2ccc(O)cc2)C(N)=O)NC(=O)[C@H](Cc2ccccc2)NC1=O (H-YCRFFNAFCY-NH2; disulfide 2-9) | > 100000 |  | EC50 [5]: > 100000 nM
C[C@@H]1NC(=O)[C@H](CC(N)=O)NC(=O)[C@H](Cc2c[nH]c3ccccc23)NC(=O)[C@H](CCCN=C(N)N)NC(=O)[C@@H](Cc2ccccc2)NC(=O)C2(CCc3ccccc3C2)NC(=O)[C@@H](NC(=O)[C@@H](N)Cc2ccc(O)cc2)CC(=O)NC[C@@H](C(=O)N[C@@H](Cc2ccc(O)cc2)C(N)=O)NC(=O)[C@H](Cc2ccccc2)NC1=O (mixture of isomers) |  |  | EC50 [4]: 690 nM; EC50 [5]: 440 nM; EC50 [6]: 115 nM
C[C@@H]1NC(=O)[C@H](CC(N)=O)NC(=O)[C@H](Cc2c[nH]c3ccccc23)NC(=O)[C@H](CCCCN)NC(=O)[C@@H](Cc2ccccc2)NC(=O)[C@H](Cc2c[nH]cn2)NC(=O)[C@@H](NC(=O)[C@@H](N)Cc2ccc(O)cc2)CC(=O)NC[C@@H](C(=O)N[C@@H](Cc2ccc(O)cc2)C(N)=O)NC(=O)[C@H](Cc2ccccc2)NC1=O |  |  | EC50 [4]: 680 nM; EC50 [5]: 800 nM; EC50 [6]: 8600 nM
C[C@@H]1NC(=O)[C@H](CC(N)=O)NC(=O)[C@H](Cc2c[nH]c3ccccc23)NC(=O)[C@H](CCCN=C(N)N)NC(=O)[C@@H]2CCCN2C(=O)[C@H](Cc2c[nH]cn2)NC(=O)[C@@H](NC(=O)[C@@H](N)Cc2ccc(O)cc2)CC(=O)N([C@@H](Cc2ccc(O)cc2)C(N)=O)[C@@](C)(C(=O)O)NC(=O)[C@H](Cc2ccccc2)NC1=O | 13200 |  | 
C[C@@H]1NC(=O)[C@H](CC(N)=O)NC(=O)[C@H](Cc2c[nH]c3ccccc23)NC(=O)[C@H](CCCN=C(N)N)NC(=O)[C@@H](Cc2ccc(-c3ccccc3)cc2)NC(=O)[C@H](Cc2c[nH]cn2)NC(=O)[C@@H](NC(=O)[C@@H](N)Cc2ccc(O)cc2)CC(=O)N([C@@H](Cc2ccc(O)cc2)C(N)=O)[C@@](C)(C(=O)O)NC(=O)[C@H](Cc2ccccc2)NC1=O | 33 | 58 | 
C[C@@H]1NC(=O)[C@H](CC(N)=O)NC(=O)[C@H](Cc2c[nH]c3ccccc23)NC(=O)[C@H](CCCN=C(N)N)NC(=O)[C@@H](Cc2ccccc2)NC(=O)[C@H](C)NC(=O)[C@@H](NC(=O)[C@@H](N)Cc2ccc(O)cc2)CC(=O)N([C@@H](Cc2ccc(O)cc2)C(N)=O)[C@@](C)(C(=O)O)NC(=O)[C@H](Cc2ccccc2)NC1=O | 29 | 80 | 
C[C@@H]1NC(=O)[C@H](CC(N)=O)NC(=O)[C@H](Cc2c[nH]c3ccccc23)NC(=O)[C@H](CCCN=C(N)N)NC(=O)[C@H](C)NC(=O)[C@H](Cc2c[nH]cn2)NC(=O)[C@@H](NC(=O)[C@@H](N)Cc2ccc(O)cc2)CC(=O)N([C@@H](Cc2ccc(O)cc2)C(N)=O)[C@@](C)(C(=O)O)NC(=O)[C@H](Cc2ccccc2)NC1=O |  |  | SA [7]: 60%
C[C@@H]1NC(=O)[C@H](CC(N)=O)NC(=O)[C@H](Cc2c[nH]c3ccccc23)NC(=O)[C@@H]2CCCN2C(=O)[C@@H](Cc2ccccc2)NC(=O)[C@H](Cc2c[nH]cn2)NC(=O)[C@@H](NC(=O)[C@@H](N)Cc2ccc(O)cc2)CC(=O)N([C@@H](Cc2ccc(O)cc2)C(N)=O)[C@@](C)(C(=O)O)NC(=O)[C@H](Cc2ccccc2)NC1=O | 17300 |  | 
C[C@@H]1NC(=O)[C@H](CC(N)=O)NC(=O)[C@H](Cc2ccc(-c3ccccc3)cc2)NC(=O)[C@H](CCCN=C(N)N)NC(=O)[C@@H](Cc2ccccc2)NC(=O)[C@H](Cc2c[nH]cn2)NC(=O)[C@@H](NC(=O)[C@@H](N)Cc2ccc(O)cc2)CC(=O)N([C@@H](Cc2ccc(O)cc2)C(N)=O)[C@@](C)(C(=O)O)NC(=O)[C@H](Cc2ccccc2)NC1=O | 450 | 11 | 
